pIC50: −log10 of the molar value.
What was measured:
[1] = biological target: Mitogen-activated protein kinase 14 (Homo sapiens, UniProt Q16539); assay: Inhibition of p38alpha using myelin basic protein as substrate preincubated for 15 mins prior ATP addition measured after 60 mins by scintillation counting
[2] = biological target: Mitogen-activated protein kinase 8 (Homo sapiens, UniProt P45983); assay: Inhibition of hexa-His-tagged JNK1 expressed in baculoviral system using GST-tagged c-Jun as substrate preincubated for 15 mins prior ATP addition measured after 60 mins by scintillation counting
Chain of Mitogen-activated protein kinase 8 (P45983 whole entry): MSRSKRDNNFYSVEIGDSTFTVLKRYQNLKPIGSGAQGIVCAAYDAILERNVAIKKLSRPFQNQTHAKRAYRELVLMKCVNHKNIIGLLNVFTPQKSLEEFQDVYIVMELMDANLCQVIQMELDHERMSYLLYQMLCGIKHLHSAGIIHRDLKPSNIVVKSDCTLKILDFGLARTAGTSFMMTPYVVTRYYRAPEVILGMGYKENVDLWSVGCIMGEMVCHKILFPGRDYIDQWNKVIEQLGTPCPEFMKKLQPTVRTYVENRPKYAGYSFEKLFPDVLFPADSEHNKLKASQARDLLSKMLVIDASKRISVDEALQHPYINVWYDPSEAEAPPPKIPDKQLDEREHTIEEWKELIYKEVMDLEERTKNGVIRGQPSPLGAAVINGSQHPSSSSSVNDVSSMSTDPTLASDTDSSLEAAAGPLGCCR

[3] = biological target: c-Jun N-terminal kinase, JNK (Homo sapiens, UniProt P45983+P53779+P45984); assay: Inhibition of JNK-mediated GST tagged c-Jun phosphorylation in human Jurkat T cells compound treated for 30 mins prior anisomycin stimulation measured after 40 mins by fluorescence spectrophotometry; format: cell-based
[4] = Oral bioavailability in rat; format: ADME, organism-based; details: in vivo
[5] = Clearance in rat at 2 mg/kg, iv; format: ADME, organism-based; parameters: dose 2 mg/kg, route intravenous; details: in vivo
Procedure, shortened: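 Rats dosed intravenously at 2 mg/kg in a solution of 5% DMA and 30% PEG 400.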

[6] = AUC in rat at 10 mg/kg, po; format: ADME, organism-based; parameters: dose 10 mg/kg, route oral; details: plasma
Procedure, shortened: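 Oral dose of 10 mg/kg given as a suspension in aqueous 0.5% CMC/0.25% Tween 80. Plasma AUC, Cmax and Tmax were taken from the oral arm. Bioavailability was derived against the intravenous arm in the same species.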

Rattus norvegicus = assay: Antiinflammatory activity in CD rat assessed as inhibition of LPS-stimulated TNFalpha production at 30 mg/kg, po administered 1 hr prior LPS challenge measured after 90 mins by ELISA; format: functional
Procedure, shortened: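 Acute PK-PD model in rats: compound given by oral gavage at 10 or 30 mg/kg, then lipopolysaccharide injected, and plasma TNF-alpha release measured.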

[7] = AUC in po dosed rat; format: ADME, organism-based; details: plasma

Chain of Mitogen-activated protein kinase 14 (Q16539 whole entry): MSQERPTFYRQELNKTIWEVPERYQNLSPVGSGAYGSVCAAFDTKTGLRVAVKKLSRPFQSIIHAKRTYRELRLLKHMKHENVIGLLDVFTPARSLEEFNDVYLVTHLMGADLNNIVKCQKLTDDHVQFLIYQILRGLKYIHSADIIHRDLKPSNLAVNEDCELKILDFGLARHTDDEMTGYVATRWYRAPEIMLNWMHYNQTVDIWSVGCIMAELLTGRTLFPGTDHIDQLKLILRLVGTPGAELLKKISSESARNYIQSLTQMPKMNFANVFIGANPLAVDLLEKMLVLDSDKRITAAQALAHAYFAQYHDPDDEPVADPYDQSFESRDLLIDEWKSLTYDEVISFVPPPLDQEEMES

pIC50 [1]	pIC50 [2]	IC50 [3] [nM]	bioavailability [4] [%]	clearance [5] [mL/min/kg]	AUC [6] [µM·h]	AUC [7] [µM·h]	SMILES	inhibition in vivo at 30 mg/kg (Rattus norvegicus) [%]
< 5.52	5.92	2500					C[C@]1(O)CC[C@H](Nc2ncc3nc(Nc4ccc(F)cc4F)n(C4CCOCC4)c3n2)CC1	
6.25	6.92	440	68	59	2.7		O[C@H]1CC[C@H](Nc2ncc3nc(Nc4ccc(F)cc4F)n(C4CCCC4)c3n2)CC1	
6.54	6.77	1800					CC(C)(O)[C@H]1CC[C@H](Nc2ncc3nc(Nc4ccc(F)cc4F)n(C4CCCC4)c3n2)CC1	
6.64	6.05						Fc1ccc(Nc2nc3cnc(C4CCOCC4)nc3n2C2CCCC2)c(F)c1	
5.19	7.20	230	20	26		2.4	CC(C)Nc1ncc2nc(Nc3c(F)cc(F)cc3F)n([C@H]3CC[C@@H](C(=O)N4CCOCC4)CC3)c2n1	58
6.07	6.06						CS(=O)(=O)N[C@H]1CC[C@H](Nc2ncc3nc(Nc4ccc(F)cc4F)n(C4CCOCC4)c3n2)CC1	
< 5.52							O[C@H]1CC[C@H](Nc2ncc3nc(Nc4c(F)cc(F)cc4F)n([C@@H]4CCOC4)c3n2)CC1	
< 5.52	5.89	1700					CC(C)(O)[C@H]1CC[C@@H](c2ncc3nc(Nc4ccc(F)cc4F)n(C4CCOCC4)c3n2)C1	
